Consider 1 compound from ChEMBL document CHEMBL4020823, “Highly Selective, Potent, and Oral mTOR Inhibitor for Treatment of Cancer as Autophagy Inducer” (J Med Chem, 2018).

pIC50: −log10 of the molar value. Calls of active or inactive are those of the source. The rule behind the calls is not given here.

Data set [1] is filed under the species Homo sapiens. Put plainly: Inhibition of mTORC1 in human MCF7 cells assessed as reduction in 4E-BP1 phosphorylation at Thr37/46 residues at 0.25 to 0.5 uM by Western blot analysis. Type of data set: cell-based. The method in brief: (§1)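 Cells treated with the indicated concentrations, then whole-cell lysates immunoblotted. mTORC1 activity read as S6 and 4E-BP1 phosphorylation; mTORC2 activity read as AKT Ser473 phosphorylation. Blocking in 5% skim milk, primary antibodies at 4 °C overnight, peroxidase-conjugated secondary, ECL detection.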

Data set [2] is filed under the species Homo sapiens. Put plainly: Inhibition of mTORC1 in human MDA-MB-231 cells assessed as reduction in S6 phosphorylation at Ser 240/244 residues at 0.25 to 0.5 uM by Western blot analysis. Type of data set: cell-based. The gist of the method: as §1
In data set [3] the test system is MCF7. Put plainly: Growth inhibition of human MCF7 cells after 72 hrs by CCK8 assay. Type of data set: functional, cell-based. Particulars: MCF7, 72 h. The gist of the method:
(§2)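 Cells were seeded at 2000–3000 per well and grown 24 h in serum-containing medium. They were then exposed to serially diluted compound for 72 h at 37 °C, 5% CO2. CCK8 reagent was added for 1–4 h and absorbance read at 450 nm. Inhibition = (AC − AS)/(AC − Ab) × 100%. IC50 is the average of at least three independent determinations.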

The test system of data set [4] is SiHa. Put plainly: Growth inhibition of human SiHa cells after 72 hrs by CCK8 assay. Type of data set: functional, cell-based. The gist of the method:
as §2

The nature of data set [5]: AUC (0 to infinity) in Sprague-Dawley rat at 20 mg/kg, po administered as single dose by HPLC analysis. Particulars: in vivo. The arrangement: dose 20 mg/kg, route oral, time infinity. Type of data set: ADME, organism-based. The gist of the method:
(§3)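 Rats fasted overnight, then given one 20 mg/kg dose either iv or po. Blood was collected and centrifuged at once to obtain plasma. Plasma drug levels were measured by HPLC, and PK parameters were derived from the concentration-time data.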

Data set [6] has as its system MCF7. Put plainly: Cell cycle arrest in human MCF7 cells assessed as accumulation at G0/G1 phase at 0.25 to 0.5 uM after 24 hrs by propidium iodide-staining based flow cytometric analysis. Format: functional. The method in brief:
(§4)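 Cells were seeded at 5 × 10^5 cells/mL. At 24 h after plating they were treated with increasing concentrations for 24 h, washed in PBS, and fixed in ice-cold 70% ethanol for at least 24 h. They were stained with propidium iodide plus RNase A for 30 min at 37 °C and analysed by flow cytometry for phase distribution.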

Data set [7] deals with DNA-dependent protein kinase catalytic subunit (Homo sapiens, UniProt P78527). Put plainly: Inhibition of full length recombinant human DNA-PK.
Data set [8] relates to Mus musculus. Put plainly: Down regulation of 4E-BP1 phosphorylation at Ser65 residues in human T47D cells xenografted in BALB/c nude mouse administered via oral gavage after 3 weeks by hematoxylin and eosine staining based light microscopic assay. Type of data set: functional, cell-based. The method in brief: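 Tumours from the oral 3-week T-47D xenograft study were formalin-fixed, paraffin-embedded and cut into 5 μm sections. Sections were deparaffinized, rehydrated and incubated overnight at 4 °C with phospho-specific primary antibody at 1:100. Biotin secondary was applied for 1 h at room temperature, then ABC-peroxidase/DAB with hematoxylin counterstain. Sections were viewed by light microscopy.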

The next data set deals with Rattus norvegicus. Put plainly: Apparent volume of distribution at steady state in Sprague-Dawley rat at 20 mg/kg, po administered as single dose by HPLC analysis. Format: ADME, organism-based. Particulars: in vivo. The gist of the method: as §3
The species entered for data set [9] is Homo sapiens. Put plainly: Inhibition of mTORC1 in human MDA-MB-231 cells assessed as reduction in 4E-BP1 phosphorylation at Ser65 residues at 0.25 to 0.5 uM by Western blot analysis. Format: cell-based. The method in brief: as §1
The target in data set [10] is PI3K p110 beta/p85 alpha (Mus musculus) (UniProt P26450+Q8BTI9). Put plainly: Inhibition of full length recombinant mouse PI3K p110beta/p85alpha at 1 uM relative to control. Format: protein-complex assay. The gist of the method: (§5)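 Eurofins KinaseProfiler panel with compound at a single 1 μM concentration. ATP at the Km of each kinase. Result is % inhibition, mean of two independent experiments.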

Data set [11] addresses Phosphatidylinositol 4-phosphate 3-kinase C2 domain-containing subunit alpha (Homo sapiens) (UniProt O00443). Put plainly: Inhibition of human PI3KC2alpha at 1 uM relative to control. The gist of the method: as §5
The test system of a further data set is HeLa. Put plainly: Growth inhibition of human HeLa cells after 72 hrs by CCK8 assay. Format: functional, cell-based. The method in brief: as §2
For data set [12], the system named is T47D. Put plainly: Antitumor activity against human T47D cells xenografted in BALB/c nude mouse assessed as decrease in tumor growth at 15 mg/kg, po administered via gavage after 3 weeks relative to control. To be noted: 504 h, read-out: TGI. Type of data set: functional.
For data set [13], the species on record is Homo sapiens. Put plainly: Inhibition of mTORC2 in human MDA-MB-231 cells assessed as reduction in AKT phosphorylation at Ser473 residues at 0.25 to 0.5 uM by Western blot analysis. Format: cell-based. The gist of the method:
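Cells exposed to a range of compound concentrations; whole-cell lysates immunoblotted for phospho-AKT (Ser473) as the mTORC2 readout, alongside S6 and 4E-BP1 phosphorylation for mTORC1. Membranes blocked in 5% skim milk, primary antibodies overnight at 4 °C, peroxidase-conjugated anti-mouse or anti-rabbit IgG secondary, ECL detection. Rapamycin as comparator.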

Data set [14] concerns T47D. Put plainly: Induction of autophagy in human T47D cells assessed as increase in LC3-2 level at 0.25 to 0.5 uM after 48 hrs by Western blot analysis. Type of data set: functional, cell-based. The method in brief: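 Cells treated with test agents at several concentrations for 2 days (48 h). LC3B-II detected by Western blot on lysates, with β-actin as internal control. Membranes blocked in 5% skim milk, primary antibodies at 4 °C overnight, peroxidase-conjugated anti-mouse or anti-rabbit IgG secondary, ECL detection.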

For data set [15], the species on record is Homo sapiens. Put plainly: Inhibition of mTORC1 in human T47D cells assessed as reduction in 4E-BP1 phosphorylation at Ser65 residues at 0.25 to 0.5 uM by Western blot analysis. Type of data set: cell-based. The gist of the method: as §1
Data set [16] in a line: Protein binding in rabbit plasma at 4 uM after 4 hrs by equilibrium dialysis method. Format: ADME, cell-free, Oryctolagus cuniculus. To be noted: read-out: PPB (converted). The gist of the method:
(§6)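 Plasma protein binding measured in rabbit and human plasma with compound at 4 μM over a 4 h period; result given as percent bound.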

For data set [17], the system named is SiHa. Put plainly: Induction of autophagy in human SiHa cells assessed as increase in LC3-2 puncta level after 48 hrs by immunofluorescence staining based microscopic analysis. Type of data set: functional, cell-based. The method in brief:
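Cells seeded on glass coverslips in complete 1640 or DMEM and incubated with inhibitors at different concentrations for 48 h. Fixed in 4% paraformaldehyde, permeabilized with 0.15% Triton X-100, blocked in 4% BSA/PBS for 1 h at room temperature. Anti-LC3B (1:200) overnight, then FITC-conjugated secondary, DAPI nuclear stain. LC3B-II puncta viewed by fluorescence microscopy.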

Data set [18] deals with T47D. Put plainly: Antitumor activity against human T47D cells xenografted in BALB/c nude mouse assessed as decrease in tumor growth at 30 mg/kg, po administered via gavage after 3 weeks relative to control. To be noted: 504 h, read-out: TGI. Format: functional.
Data set [19] has as its system T47D. Put plainly: Cell cycle arrest in human T47D cells assessed as decrease in S-phase at 0.25 to 0.5 uM after 24 hrs by propidium iodide-staining based flow cytometric analysis. Format: functional. The gist of the method:
as §4

A short description of data set [20]: Half life in Sprague-Dawley rat at 20 mg/kg, iv administered as single dose by HPLC analysis. Format: ADME, organism-based. To be noted: in vivo. The gist of the method:
as §3

For data set [21], the species on record is Mus musculus. Put plainly: Inhibition of full length recombinant mouse PI3K p85alpha/p110alpha E545K mutant at 1 uM relative to control. The gist of the method: as §5
Data set [22] in a line: Protein binding in human plasma at 4 uM after 4 hrs by equilibrium dialysis method. Format: ADME, cell-free. To be noted: read-out: PPB (converted). The gist of the method:
as §6

Sequence of Phosphatidylinositol 4-phosphate 3-kinase C2 domain-containing subunit alpha (Homo sapiens) (O00443 whole entry, the tested form may be a part): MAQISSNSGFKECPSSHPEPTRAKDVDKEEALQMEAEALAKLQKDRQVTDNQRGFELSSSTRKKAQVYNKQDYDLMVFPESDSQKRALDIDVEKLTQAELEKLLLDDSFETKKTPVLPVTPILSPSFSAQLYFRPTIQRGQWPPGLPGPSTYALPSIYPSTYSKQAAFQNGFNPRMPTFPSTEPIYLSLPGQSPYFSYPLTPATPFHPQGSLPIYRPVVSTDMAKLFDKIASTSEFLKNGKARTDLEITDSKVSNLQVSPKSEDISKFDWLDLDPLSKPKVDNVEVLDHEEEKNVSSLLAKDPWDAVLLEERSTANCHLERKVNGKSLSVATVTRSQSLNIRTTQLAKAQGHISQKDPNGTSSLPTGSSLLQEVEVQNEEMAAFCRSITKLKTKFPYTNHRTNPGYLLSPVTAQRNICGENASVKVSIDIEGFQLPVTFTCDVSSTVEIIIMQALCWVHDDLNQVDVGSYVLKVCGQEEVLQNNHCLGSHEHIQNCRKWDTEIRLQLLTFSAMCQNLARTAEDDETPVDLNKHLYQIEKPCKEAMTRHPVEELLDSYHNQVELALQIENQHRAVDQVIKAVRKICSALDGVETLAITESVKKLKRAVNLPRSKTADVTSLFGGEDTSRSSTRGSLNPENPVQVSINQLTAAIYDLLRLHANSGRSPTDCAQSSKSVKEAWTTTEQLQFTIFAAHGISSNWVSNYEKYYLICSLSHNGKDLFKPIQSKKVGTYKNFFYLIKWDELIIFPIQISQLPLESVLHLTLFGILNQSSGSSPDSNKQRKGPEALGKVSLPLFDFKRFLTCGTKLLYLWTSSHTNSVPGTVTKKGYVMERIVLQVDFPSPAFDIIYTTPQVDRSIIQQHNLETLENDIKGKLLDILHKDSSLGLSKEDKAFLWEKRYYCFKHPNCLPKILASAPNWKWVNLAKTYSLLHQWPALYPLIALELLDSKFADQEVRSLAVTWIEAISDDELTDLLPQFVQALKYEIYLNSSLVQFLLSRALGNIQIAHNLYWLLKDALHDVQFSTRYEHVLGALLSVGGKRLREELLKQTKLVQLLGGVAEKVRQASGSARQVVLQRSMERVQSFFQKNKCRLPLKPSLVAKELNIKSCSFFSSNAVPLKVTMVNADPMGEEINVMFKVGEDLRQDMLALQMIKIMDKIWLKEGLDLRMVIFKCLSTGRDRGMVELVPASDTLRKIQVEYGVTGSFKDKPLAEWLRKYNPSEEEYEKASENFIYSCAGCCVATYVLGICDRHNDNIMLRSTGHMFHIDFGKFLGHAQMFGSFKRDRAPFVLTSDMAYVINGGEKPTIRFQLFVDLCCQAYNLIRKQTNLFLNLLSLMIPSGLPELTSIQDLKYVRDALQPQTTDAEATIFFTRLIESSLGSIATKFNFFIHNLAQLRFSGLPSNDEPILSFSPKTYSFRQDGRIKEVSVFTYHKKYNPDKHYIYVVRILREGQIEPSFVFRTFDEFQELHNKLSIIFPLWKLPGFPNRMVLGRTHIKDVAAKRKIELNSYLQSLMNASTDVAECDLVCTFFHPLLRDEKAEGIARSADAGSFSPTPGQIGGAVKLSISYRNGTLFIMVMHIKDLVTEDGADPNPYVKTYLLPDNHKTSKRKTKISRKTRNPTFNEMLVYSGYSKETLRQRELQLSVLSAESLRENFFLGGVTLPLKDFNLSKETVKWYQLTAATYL

Regarding `N#CCN1CCC(n2c(=O)cnc3cnc4ccc(-c5ccc(N)nc5)cc4c32)CC1`, the inhibition result in the data set listed under Homo sapiens [1], in the data set filed under Homo sapiens [2], in the data set listed under Homo sapiens [9], in the data set listed under Homo sapiens [13] and in the data set listed under Homo sapiens [15] was “Active” each time. The negative logarithm of the IC50 (pIC50) was 6.99 in the data set with MCF7 [3], 6.96 in the data set on SiHa [4], 7.59 in [7] and 6.36 in the data set with HeLa. The AUC(0-inf) in data set [5] is 2850 ng·h/mL. In addition, the result with MCF7 [6], in the data set with T47D [14] and in the data set with T47D [19] was Active. Also, the Activity result in the data set with Mus musculus [8] and with SiHa [17] was “Dose-dependent effect” throughout. In the data set on Rattus norvegicus, the “Vdss(app)” value worked out at 21.79 L/kg. Besides, the inhibition in data set [10] was determined as 5%; in data set [11], 4%; in the data set listed under Mus musculus [21] it was 9%. Also, the inhibition in vivo at 15 mg/kg in the data set on T47D [12] is 63.2%. The fraction unbound at 4 h, 4 µM in [16] was 0.399; in data set [22], 0.36. For the same compound, the inhibition in vivo at 30 mg/kg with T47D [18] came to 75.6%. The same compound had a half-life in [20] of 7.57 h.
